Tests used:
Type in all cases: functional
M14 = experiment: Cytotoxicity against human M14 cells assessed as cell growth at 10 uM after 48 hrs by SRB assay relative to control; details: M14, 48 h, read-out: Activity
How it was run: (§1)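 First-stage NCI-60 screen by the NCI Developmental Therapeutics Program. Each compound was tested once at a single concentration of 10 μM against the 60-cell-line panel. Growth percentage was reported for each cell line.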

MDA-MB-435 = experiment: Cytotoxicity against human MDA-MB-435 cells assessed as cell growth at 10 uM after 48 hrs by SRB assay relative to control; details: MDA-MB-435, 48 h, read-out: Activity
How it was run: (§2)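 First-stage NCI DTP one-dose screen against the 60 human tumour cell line panel. Compounds were tested at a single 10 μM level, and results are given as growth percentage.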

SK-MEL-2 = experiment: Cytotoxicity against human SK-MEL-2 cells assessed as cell growth at 10 uM after 48 hrs by SRB assay relative to control; details: SK-MEL-2, 48 h, read-out: Activity; how it was run: as §2
SK-MEL-5 = experiment: Cytotoxicity against human SK-MEL-5 cells assessed as cell growth at 10 uM after 48 hrs by SRB assay relative to control; details: SK-MEL-5, 48 h, read-out: Activity; how it was run: as §2
UACC-257 = experiment: Cytotoxicity against human UACC257 cells assessed as cell growth at 10 uM after 48 hrs by SRB assay relative to control; details: UACC-257, 48 h, read-out: Activity
How it was run: (§3)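 NCI-60 one-dose screen run by NCI DTP: each cell line exposed to a single 10 µM dose, and percentage growth recorded against untreated growth.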

OVCAR-3 = experiment: Cytotoxicity against human OVCAR3 cells assessed as cell growth at 10 uM after 48 hrs by SRB assay relative to control; details: OVCAR-3, 48 h, read-out: Activity; how it was run: as §2
OVCAR-8 = experiment: Cytotoxicity against human OVCAR8 cells assessed as cell growth at 10 uM after 48 hrs by SRB assay relative to control; details: OVCAR-8, 48 h, read-out: Activity; how it was run: as §2
SK-OV-3 = experiment: Cytotoxicity against human SKOV3 cells assessed as cell growth at 10 uM after 48 hrs by SRB assay relative to control; details: SK-OV-3, 48 h, read-out: Activity; how it was run: as §2
A498 = experiment: Cytotoxicity against human A498 cells assessed as cell growth at 10 uM after 48 hrs by SRB assay relative to control; details: A498, 48 h, read-out: Activity; how it was run: as §1
ACHN = experiment: Cytotoxicity against human ACHN cells assessed as cell growth at 10 uM after 48 hrs by SRB assay relative to control; details: read-out: Activity; how it was run: as §1
RXF 393 = experiment: Cytotoxicity against human RXF393 cells assessed as cell growth at 10 uM after 48 hrs by SRB assay relative to control; details: RXF 393, 48 h, read-out: Activity; how it was run: as §2
TK-10 = experiment: Cytotoxicity against human TK10 cells assessed as cell growth at 10 uM after 48 hrs by SRB assay relative to control; details: TK-10, 48 h, read-out: Activity; how it was run: as §3
UO-31 = experiment: Cytotoxicity against human UO31 cells assessed as cell growth at 10 uM after 48 hrs by SRB assay relative to control; details: UO-31, 48 h, read-out: Activity; how it was run: as §3
DU-145 = experiment: Cytotoxicity against human DU145 cells assessed as cell growth at 10 uM after 48 hrs by SRB assay relative to control; details: DU-145, 48 h, read-out: Activity; how it was run: as §1
MDA-MB-231 = experiment: Cytotoxicity against human MDA-MB-231 cells assessed as cell growth at 10 uM after 48 hrs by SRB assay relative to control; details: MDA-MB-231, 48 h, read-out: Activity; how it was run: as §2
[1] = Cytotoxicity against human Hs578T cells assessed as cell growth at 10 uM after 48 hrs by SRB assay relative to control; details: Hs-578T, read-out: Activity; how it was run: as §1
T47D = experiment: Cytotoxicity against human T47D cells assessed as cell growth at 10 uM after 48 hrs by SRB assay relative to control; details: read-out: Activity; how it was run: as §3
K562 = experiment: Cytotoxicity against human K562 cells assessed as cell growth at 10 uM after 48 hrs by SRB assay relative to control; details: K562, 48 h, read-out: Activity; how it was run: as §1
A549 = experiment: Cytotoxicity against human A549 cells assessed as cell growth at 10 uM after 48 hrs by SRB assay relative to control; details: A549, 48 h, read-out: Activity; how it was run: as §1
HOP-92 = experiment: Cytotoxicity against human HOP92 cells assessed as cell growth at 10 uM after 48 hrs by SRB assay relative to control; details: HOP-92, 48 h, read-out: Activity; how it was run: as §1
NCI-H226 = experiment: Cytotoxicity against human NCI-H226 cells assessed as cell growth at 10 uM after 48 hrs by SRB assay relative to control; details: NCI-H226, 48 h, read-out: Activity; how it was run: as §2
NCI-H23 = experiment: Cytotoxicity against human NCI-H23 cells assessed as cell growth at 10 uM after 48 hrs by SRB assay relative to control; details: NCI-H23, 48 h, read-out: Activity; how it was run: as §2
NCI-H460 = experiment: Cytotoxicity against human NCI-H460 cells assessed as cell growth at 10 uM after 48 hrs by SRB assay relative to control; details: NCI-H460, 48 h, read-out: Activity; how it was run: as §2
NCI-H522 = experiment: Cytotoxicity against human NCI-H522 cells assessed as cell growth at 10 uM after 48 hrs by SRB assay relative to control; details: NCI-H522, 48 h, read-out: Activity; how it was run: as §2
COLO 205 = experiment: Cytotoxicity against human COLO205 cells assessed as cell growth at 10 uM after 48 hrs by SRB assay relative to control; details: COLO 205, 48 h, read-out: Activity; how it was run: as §1
HCT-116 = experiment: Cytotoxicity against human HCT116 cells assessed as cell growth at 10 uM after 48 hrs by SRB assay relative to control; details: HCT-116, 48 h, read-out: Activity; how it was run: as §1
HCT-15 = experiment: Cytotoxicity against human HCT15 cells assessed as cell growth at 10 uM after 48 hrs by SRB assay relative to control; details: HCT-15, 48 h, read-out: Activity; how it was run: as §1
SF-268 = experiment: Cytotoxicity against human SF268 cells assessed as cell growth at 10 uM after 48 hrs by SRB assay relative to control; details: SF-268, 48 h, read-out: Activity; how it was run: as §2
SF-295 = experiment: Cytotoxicity against human SF295 cells assessed as cell growth at 10 uM after 48 hrs by SRB assay relative to control; details: SF-295, 48 h, read-out: Activity; how it was run: as §2
SF-539 = experiment: Cytotoxicity against human SF539 cells assessed as cell growth at 10 uM after 48 hrs by SRB assay relative to control; details: SF-539, 48 h, read-out: Activity; how it was run: as §2
SNB-75 = experiment: Cytotoxicity against human SNB75 cells assessed as cell growth at 10 uM after 48 hrs by SRB assay relative to control; details: SNB-75, 48 h, read-out: Activity; how it was run: as §3
LOX IMVI = experiment: Cytotoxicity against human LOXIMVI cells assessed as cell growth at 10 uM after 48 hrs by SRB assay relative to control; details: read-out: Activity; how it was run: as §1

Row | Compound | growth at 10 µM (M14) [%] | growth at 10 µM (MDA-MB-435) [%] | growth at 10 µM (SK-MEL-2) [%] | growth at 10 µM (SK-MEL-5) [%] | growth at 10 µM (UACC-257) [%] | growth at 10 µM (OVCAR-3) [%] | growth at 10 µM (OVCAR-8) [%] | growth at 10 µM (SK-OV-3) [%] | growth at 10 µM (A498) [%] | growth at 10 µM (ACHN) [%] | growth at 10 µM (RXF 393) [%] | growth at 10 µM (TK-10) [%] | growth at 10 µM (UO-31) [%] | growth at 10 µM (DU-145) [%] | growth at 10 µM (MDA-MB-231) [%] | growth at 10 µM [1] [%] | growth at 10 µM (T47D) [%] | growth at 10 µM (K562) [%] | growth at 10 µM (A549) [%] | growth at 10 µM (HOP-92) [%] | other results
1 | O=C1c2ccccc2C(=O)c2c1cc(Sc1ccc(F)cc1F)c1nsnc21 | 53.8 | -85.3 | 51.8 | 48.5 | 43.9 | -52.3 | 0.32 | 92.6 | 50.8 | 34.9 | 36.7 | 112 | 70.3 | 41.3 | -9.73 | 50.1 | -28.6 | -21.1 | 112 | -18.4 | growth at 10 µM (NCI-H226): 88.8%; growth at 10 µM (NCI-H23): 9.53%; growth at 10 µM (NCI-H460): 83.6%; growth at 10 µM (NCI-H522): 61.1%; growth at 10 µM (COLO 205): 104%; growth at 10 µM (HCT-116): -63.1%; growth at 10 µM (HCT-15): 45.8%; growth at 10 µM (SF-268): 8.47%; growth at 10 µM (SF-295): 68.8%; growth at 10 µM (SF-539): 58.8%; growth at 10 µM (SNB-75): 42.9%; growth at 10 µM (LOX IMVI): -42%
2 | Cc1ccccc1Sc1cc2c(c3nsnc13)C(=O)c1ccccc1C2=O | 94.2 | 80.6 | 73.3 | 87.5 | 87.3 | 5.3 | 76.3 | 93.8 | 85.5 | 89.8 | 95.9 | 123 | 62.1 | 102 | 60.7 | 83.7 | 51.9 | 32.3 | 105 | 89.9 | growth at 10 µM (NCI-H226): 95.7%; growth at 10 µM (NCI-H23): 53.2%; growth at 10 µM (NCI-H460): 88.9%; growth at 10 µM (NCI-H522): 74.8%; growth at 10 µM (COLO 205): 99.2%; growth at 10 µM (HCT-116): 92.2%; growth at 10 µM (HCT-15): 38.6%; growth at 10 µM (SF-268): 74.7%; growth at 10 µM (SF-295): 105%; growth at 10 µM (SF-539): 78%; growth at 10 µM (SNB-75): 76.3%; growth at 10 µM (LOX IMVI): 30%
3 | CSc1ccc(Sc2cc3c(c4nsnc24)C(=O)c2ccccc2C3=O)cc1 | 108 | 118 | 89.3 | 101 | 110 | 103 | 97.4 | 102 | 56 | 104 | 107 | 128 | 67.6 | 101 | 78.8 | 96.5 | 86.6 | 67.5 | 105 | 4.31 | growth at 10 µM (NCI-H226): 79.7%; growth at 10 µM (NCI-H23): 81.5%; growth at 10 µM (NCI-H460): 106%; growth at 10 µM (NCI-H522): 95.4%; growth at 10 µM (COLO 205): 117%; growth at 10 µM (HCT-116): 102%; growth at 10 µM (HCT-15): 112%; growth at 10 µM (SF-268): 89.7%; growth at 10 µM (SF-295): 98.9%; growth at 10 µM (SF-539): 96.5%; growth at 10 µM (SNB-75): 75.1%; growth at 10 µM (LOX IMVI): 69%
4 | O=C1c2ccccc2C(=O)c2c1cc(Sc1cc(Cl)ccc1Cl)c1nsnc21 | 99 | 106 | 101 | 109 | 119 | 99.4 | 85.1 | 84.1 | 87.7 | 88.5 | 91.5 | 112 | 91.5 | 102 | 82.4 | 72.5 | 63.4 | 47.8 | 103 | 65.1 | growth at 10 µM (NCI-H226): 112%; growth at 10 µM (NCI-H23): 74.6%; growth at 10 µM (NCI-H460): 101%; growth at 10 µM (NCI-H522): 91.3%; growth at 10 µM (COLO 205): 110%; growth at 10 µM (HCT-116): 81.9%; growth at 10 µM (HCT-15): 92.8%; growth at 10 µM (SF-268): 83%; growth at 10 µM (SF-295): 78.9%; growth at 10 µM (SF-539): 88.7%; growth at 10 µM (SNB-75): 47%; growth at 10 µM (LOX IMVI): 73%
5 | O=C1c2ccccc2C(=O)c2c1cc(Sc1ccccc1Br)c1nsnc21 | 59.5 | -73 | 35 | 46.3 | 4.75 | -65.8 | 2.47 | 66.7 | 24.2 | 25.5 | -8.53 | 76.5 | 56.1 | 50.6 | 16.9 | 54.2 | -33 | 29.7 | 95.4 | 37.6 | growth at 10 µM (NCI-H226): 92.1%; growth at 10 µM (NCI-H23): 18%; growth at 10 µM (NCI-H460): 58.2%; growth at 10 µM (NCI-H522): 30.8%; growth at 10 µM (COLO 205): 97.4%; growth at 10 µM (HCT-116): 16.6%; growth at 10 µM (HCT-15): 39.7%; growth at 10 µM (SF-268): -5.11%; growth at 10 µM (SF-295): 100%; growth at 10 µM (SF-539): -5.66%; growth at 10 µM (SNB-75): 47.2%; growth at 10 µM (LOX IMVI): -15.3%
